{"source": "paper PMC3820002", "about": "(Neuropharmacology, 2010)", "key": {"[1]": {"tested_on": "rat", "details": "ref ScienceLab.com; cited from earlier work"}, "[2]": {"target": "D3 dopamine receptors (Homo sapiens, UniProt P35462)", "sequence (P35462 whole entry)": "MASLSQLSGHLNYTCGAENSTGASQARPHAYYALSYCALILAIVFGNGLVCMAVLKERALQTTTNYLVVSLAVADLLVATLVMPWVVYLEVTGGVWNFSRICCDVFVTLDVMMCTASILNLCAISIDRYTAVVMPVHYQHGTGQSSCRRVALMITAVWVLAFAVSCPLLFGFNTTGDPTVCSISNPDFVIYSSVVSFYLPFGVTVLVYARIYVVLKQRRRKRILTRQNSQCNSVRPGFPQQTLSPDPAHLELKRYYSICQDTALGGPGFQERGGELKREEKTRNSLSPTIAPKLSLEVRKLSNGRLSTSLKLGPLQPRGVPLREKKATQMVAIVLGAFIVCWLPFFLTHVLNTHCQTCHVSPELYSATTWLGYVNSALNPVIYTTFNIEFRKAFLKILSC", "format": "cell-based", "details": "transfected HEK cells; test ligand 10 nM; relative to quinpirole"}, "[3]": {"tested_on": "D3 dopamine receptor", "details": "transfected CHO cells; maximum 10^-5 M; ref Grundt et al., 2005; cited from earlier work"}, "[4]": {"tested_on": "unilaterally lesioned rats", "assay": "Cylinder test of forelimb usage", "format": "in vivo, rat", "details": "PG01042 10 mg/kg with L-dopa/benserazide 8 mg/kg each", "in_short": "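Unilaterally lesioned rats received saline, L-dopa plus benserazide (8 mg/kg each), or these with the test compound (10 mg/kg). In the cylinder, an observer scored which forelimb first touched the Plexiglas wall (left, right or both) during rearing. The right forelimb was contralateral to the lesion. Scoring began 12 min (5 min) and 20 min (until >13 touches/rat) post injection. Read-out was percent usage, n = 7.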"}, "[5]": {"tested_on": "D2 dopamine receptor", "details": "transfected CHO cells; maximum 10^-5 M; ref Grundt et al., 2005; cited from earlier work"}, "[6]": {"tested_on": "human D3 dopamine receptor", "details": "binding; ref Grundt et al., 2005; cited from earlier work"}, "[7]": {"target": "human D2 dopamine receptor", "details": "read-out: Ki at dopamine D2 receptors; ref Grundt et al., 2005; cited from earlier work"}, "[8]": {"tested_on": "unilaterally lesioned rats", "assay": "L-dopa dependent abnormal involuntary movements", "format": "in vivo, rat", "details": "for Normalized total AIMs score, percent relative to vehicle control: 10 mg/kg"}, "[9]": {"tested_on": "unilaterally lesioned rats", "assay": "Apomorphine-dependent AIMs in unilaterally lesioned rats", "format": "in vivo, rat", "in_short": "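Unilaterally lesioned rats received the test compound (10 mg/kg i.p.) or vehicle, immediately followed by apomorphine 0.05 mg/kg s.c. Total AIMs scores were summed over time and expressed as percent of vehicle control, as mean ± S.E.M., n = 12. Periods analysed: 0–60, 0–40 and 50–60 min.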"}, "[10]": {"tested_on": "unilaterally lesioned rats", "assay": "Rotarod test of motor performance and coordination", "format": "in vivo, rat", "details": "10 mg/kg i.p.; 30 and 60 minutes post drug administration; p ≥ 0.10"}, "[11]": {"details": "10 mg/kg i.p., 0 min pretreatment, L-dopa/benserazide 8 mg/kg each, n = 12"}}, "note": "Values joined by “and” are separate entries in the source; they are usually repeats but may differ in a detail not shown here. Equal entries are not always repeated."}
{"smiles": "C[S+](C)[O-]", "note": "[DMSO, dimethylsulfoxide]", "values": [{"measurement": "Oral acute LD50", "setting": "[1]", "value": 14500, "unit": "mg/kg"}]}
{"smiles": "O=C(NC/C=C/CN1CCN(c2cccc(Cl)c2Cl)CC1)c1ccc(-c2ccccn2)cc1", "note": "[PG01037, (E)-N-(4-(4-(2,3-dichlorophenyl)piperazin-1-yl)but-2-enyl)-4-(pyridin-2-yl)benzamide]", "values": [{"measurement": "Intrinsic activity at D3 receptors, adenylyl cyclase inhibition", "setting": "[2]", "value": "antagonist"}, {"measurement": "Intrinsic activity at D3 receptors, mitogenic assay", "setting": "[3]", "value": "antagonist"}]}
{"smiles": "O=C(NCCCCN1CCN(c2cccc(Cl)c2Cl)CC1)c1ccc(-c2cccnc2)cc1", "note": "[PG01042, N-(4-(4-(2,3-dichlorophenyl)piperazin-1-yl)butyl)-4-(pyridin-3-yl)benzamide]", "values": [{"measurement": "Use of right (compromised) forelimb", "setting": "[4]; 12 minutes post injection, n = 7", "value": "70.1 ± 2.3", "unit": "%"}, {"measurement": "Use of right paw", "setting": "[4]; 20 minutes post injection", "value": "85.0 ± 4.6", "unit": "%"}, {"measurement": "Intrinsic activity at D2 receptors, mitogenic assay", "setting": "[5]", "value": "partial agonist"}, {"measurement": "D3 selectivity compared to the D2 dopamine receptor subtype", "setting": "[6]", "value": "39 fold and > 39 fold"}, {"measurement": "Ki", "setting": "[7]", "value": 18.2, "unit": "nM"}, {"measurement": "Mean reduction in the total AIMs score", "setting": "[8]; 1 mg/kg i.p., 0 min pretreatment, L-dopa/benserazide 8 mg/kg each, n = 12", "value": "8.4 ± 7.3", "unit": "%"}, {"measurement": "Mean reduction in the total AIMs score", "setting": "[8]; 3 mg/kg i.p., 0 min pretreatment, L-dopa/benserazide 8 mg/kg each, n = 12, dose response experiment", "value": "25.2 ± 4.4", "unit": "%"}, {"measurement": "Percent reduction of axial twisting AIM score", "setting": "[8]; [11]", "value": "78.5 ± 4.6", "unit": "%"}, {"measurement": "Percent reduction of forelimb movement AIM score", "setting": "[8]; [11]", "value": "56% and 56.0 ± 3.1%"}, {"measurement": "Percent reduction of locomotion AIM score", "setting": "[8]; [11]", "value": "80.4 ± 9.5", "unit": "%"}, {"measurement": "Percent reduction of orolingual AIM score", "setting": "[8]; [11]", "value": "76.5 ± 10.8", "unit": "%"}, {"measurement": "Precipitation of AIMs by test drug alone", "setting": "[8]; 10 mg/kg i.p., during the 60 min pretreatment period before L-dopa", "value": "did not precipitate any AIMs"}, {"measurement": "Normalized total AIMs score, percent relative to vehicle control", "setting": "[8]; 0 minutes pretreatment before L-dopa/benserazide 8 mg/kg", "value": "29.4 ± 6.1", "unit": "%"}, {"measurement": "Normalized total AIMs score, percent relative to vehicle control", "setting": "[8]; 60 minutes pretreatment before L-dopa/benserazide 8 mg/kg", "value": "68.0 ± 8.6", "unit": "%"}, {"measurement": "Effect on total AIM scores versus vehicle control", "setting": "[8]; PG01042 3 mg/kg simultaneously with L-dopa 8 mg/kg i.p., F(1,22) = 14.4, n = 12", "value": "significantly attenuate"}, {"measurement": "IC50 for attenuation of total AIMs score, linear regression analysis", "setting": "[8]; i.p., 0 min pretreatment, doses 0 to 10 mg/kg, L-dopa/benserazide 8 mg/kg each", "value": 6.6, "unit": "mg/kg"}, {"measurement": "IC50 for attenuation of total AIMs score, one site fit", "setting": "[8]; i.p., 0 min pretreatment, curve constrained to 0 and 100%, r^2 = 0.98", "value": 5.6, "unit": "mg/kg"}, {"measurement": "Percent reduction in the total AIMs score, apomorphine-dependent", "setting": "[9]; 10 mg/kg i.p. simultaneously with apomorphine 0.05 mg/kg s.c., 0 to 60 minutes, n = 12", "value": "14.5 ± 3.0", "unit": "%"}, {"measurement": "Percent attenuation of the AIMs minus locomotor scores, apomorphine-dependent", "setting": "[9]; PG01042 simultaneously with apomorphine 0.05 mg/kg s.c., whole time period", "value": "approximately 15%"}, {"measurement": "Latency to fall on rotarod versus vehicle control", "setting": "[10]", "value": "no statistical significant difference"}, {"measurement": "Intrinsic activity at D3 receptors, adenylyl cyclase inhibition", "setting": "[2]", "value": "agonist"}, {"measurement": "Intrinsic activity at D3 receptors, mitogenic assay", "setting": "[3]", "value": "partial agonist"}]}
{"smiles": "COc1ccccc1N1CCN(CCN(C(=O)C2CCCCC2)c2ccccn2)CC1", "note": "[WAY 100635, reference compound]", "values": [{"measurement": "Reduction in the attenuation of total AIMs score by PG01037", "setting": "[8]; WAY 100635 1 mg/kg 10 min before PG01037 3 mg/kg, L-dopa 8 mg/kg i.p.", "value": "no reduction"}]}
{"smiles": "Cl.O=C1CC2(CCCC2)CC(=O)N1CCCCN1CCN(c2ncccn2)CC1", "note": "[buspirone, N-[4-[4-(2-pyrimidinyl)-1-piperazinyl]butyl]-8-azaspiro[4.5]decane-7,9-dione hydrochloride, reference compound]", "values": [{"measurement": "%Reduction of total AIMs values", "setting": "[8]; buspirone 1 mg/kg i.p. with L-dopa 8 mg/kg and benserazide 8 mg/kg, n = 12", "value": "34.8 ± 6.2", "unit": "%"}, {"measurement": "Effect on total AIM scores versus vehicle control", "setting": "[8]; buspirone 4 mg/kg 30 minutes prior to L-dopa 8 mg/kg i.p., p < 0.001, n = 10", "value": "significant reduction"}]}
